Sampled rows, rich in hits. Any-hit rate of the full collection: about 4.9%.
APP 5'UTR act = APP 5'UTR luciferase reporter activation. SH-SY5Y APP 5'UTR luciferase reporter, luminescence; zero percent = DMSO vehicle wells. activation, % at 2 µM. hit rate 1% among 190,000. AID 1276;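 active means activation above a set limit, based on mean plus 3 SD of controls, cut at about 140% in these data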
STAT3 blocker = inhibitors of IL-6 induced STAT3 signaling | U3A cells, IL-6 STAT3-luciferase reporter, luminescence; host cell line lacks STAT1 | inhibition, % at 5.5 µM | hit rate 0.89% among 190,000;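 active means inhibition above the mean inhibition across all screened compounds plus 3 SD, cut at about 44% in these data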;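 further: 0% = DMSO only wells and 100% = 100 µM nifuroxazide control wells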
STAT3 activator = STAT3 signaling activation; U3A cells, IL-6 STAT3-luciferase reporter, luminescence; 100% = signal with IL-6 EC80 alone; activation (% of control), % at 5.6 µM; hit rate 0.91% among 190,000; AID 871;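 active means activation above the screen-wide mean of compound activation plus 3 SD, cut at about 130% in these data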;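 further: 0% = background luminescence of wells with medium and substrate only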
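Detection: reporter luminescence signal / Assay system: STAT1-lacking human U3A cells, STAT3 luciferase reporter / Incubation: compound pre-incubation 1 h before IL-6, then 6 h stimulation at 37 °C / Control set: IL-6-only high control / Read-out: % activation relative to IL-6 control / Probe or stimulus: Interleukin-6, 33 ng/mL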
NF-kB neuron act = NF-kB expression increase, human neuronal cells; NF-kB reporter expression; active compounds read high; fold change at 12.5 µM; hit rate 1.6% among 190,000; AID 1239; in the data active means fold change above about 3.3
STAT1 inh = STAT1 signaling inhibition | hit rate 0.35% among 200,000 | inhibition, % at 5.5 µM | NIH 3T3 STAT1-luciferase reporter, IFN-gamma, luminescence | AID 920;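 active means inhibition above a set limit, the mean inhibition across all tested compounds plus 3 SD, cut at about 34% in these data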;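 further: 0% = IFN-gamma with DMSO and 100% = IFN-gamma with 300 µM nifuroxazide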
STAT1 act = activators of IFN-gamma induced STAT1 signaling. activation (% of control), % at 5.5 µM. hit rate 2.6% among 200,000. AID 932. NIH 3T3 STAT1-luciferase reporter, luminescence; 100% = IFN-gamma alone, no compound;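 active means activation above the screen-wide mean activation plus 3 SD, cut at about 130% in these data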;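 further: raw ratio to IFN-gamma control signal so 100% means no change and 0% no light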
STAT1 activ conf = STAT1 activation, confirmation assay | shares compounds with STAT1 act | NIH 3T3 STAT1-luciferase reporter, IFN-gamma potentiation, luminescence; 100% = IFN-gamma EC80 alone, no compound | activation (% of control), % at 5.7 µM | hit rate 97% among 1,200 | AID 1262;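 active means activation above a set limit carried over from the earlier primary STAT1 screen, cut at about 140% in these data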;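 further: simple ratio to median IFN-gamma plus DMSO wells so 0% means no light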
NFkB act = NF-kappaB activation in STAT1 activator counter-screen. shares compounds with STAT1 act. activation (% of control), % at 5.7 µM. HEK293T NF-kB luciferase reporter, TNF-alpha stimulated, luminescence; 100% = TNF-alpha with vehicle only. hit rate 43% among 1,200. AID 1306;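 active means activation above the mean of solvent-only control wells plus 3 SD, set per campaign, cut at about 130% in these data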;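 further: TNF-alpha given at a submaximal dose yielding about 80% of full reporter signal; values are well signal over median control so 100% means no change and 0% no light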
STAT3 act STAT1c = human STAT3 activation in STAT1 activator counter-screen; shares compounds with STAT1 act; U3A cells STAT3-luciferase reporter, IL-6, luminescence; cells lack STAT1; 100 = IL-6 alone, no compound effect; activation (% of control), % at 5.7 µM; hit rate 46% among 1,200; AID 1316;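 active means activation above the solvent-only control well mean plus 3 SD, set per plate batch, cut at about 110% in these data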;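 further: 0% = no luminescence and 100% = median IL-6 plus DMSO wells; higher means more STAT3 reporter activation so hits are non-selective activators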
An asterisk follows results filed as active; . = no result given.

SMILES	APP 5'UTR act	STAT3 blocker	STAT3 activator	NF-kB neuron act	STAT1 inh	STAT1 act	STAT1 activ conf	NFkB act	STAT3 act STAT1c
Cc1cc(C(=O)Nc2nnc(C3CCCCC3)s2)no1	4	5	96	1.3	0	100	.	.	.
COc1ccc(C2=NN(C(N)=S)C(c3ccccc3)C2)cc1 (configuration not stated)	26	5	100	1.5	-21	117	.	.	.
O=[N+]([O-])c1ccccc1OCc1nc(-c2cccs2)no1	185*	-2	109	7.6*	-87	180*	226*	142*	122*
COc1ccc(N=c2sc3ccccc3n2C)cc1	134	-10	111	5.6*	-56	151*	208*	135*	111*
CC(CC(=O)Nc1nc2ccccc2[nH]1)n1ccnc1 (configuration not stated)	12	-1	102	1.2	-7	104	.	.	.
COc1cccc(C(=O)Nc2sc3c(c2C#N)CCN(C(C)=O)C3)c1	-92	19	88	1.8	12	89	.	.	.
COc1ccc(-c2[nH]ncc2CN(C)Cc2nonc2C)c(OC)c1	-9	13	93	1.3	10	89	.	.	.
C/C(=N\NC(=S)Nc1cccc(C)c1)c1ccccc1	3	13	95	1.6	-8	107	.	.	.
O=C1NC(=S)S/C1=C/c1ccc(Oc2cnccn2)cc1	-19	1	101	1.6	-4	104	.	.	.
COc1ccc(-c2cc3nc4c(c(=O)n3[nH]2)CCC4)cc1	12	12	92	2.6	-24	122	.	.	.
S=C(NCCc1ccccc1)Nc1ccc(Cl)cc1	25	4	95	1.1	-4	106	.	.	.
O=C(COC(=O)c1cccs1)Nc1nc(-c2ccccc2)cs1	-5	2	94	1.2	0	100	.	.	.
c1ccc2c(c1)oc1c(Nc3ccc4c(c3)OCO4)ncnc12	80	2	101	2.2	-63	158*	202*	142*	110
CCN(CC)c1ccc2cc(C(=O)Nc3ccccn3)c(=O)oc2c1	97	42	68	3.6*	-56	154*	236*	93	93
CCCCc1ccc(-c2ccc(Br)cc2)nc1	125	20	85	6*	-65	155*	223*	126	97
O=C(Nc1nc2ccccc2s1)C1CCCO1 (configuration not stated)	49	12	94	2.6	-56	151*	166*	122	108
O=C(/C=C/c1ccc(F)cc1)Nc1nc2ccccc2[nH]1	161*	12	92	1.9	-60	154*	189*	119	91
FC(F)(F)c1cnc2c(-c3ccccc3)n[nH]c2c1	47	-7	107	1.8	-66	161*	137*	110	102
c1ccc(-c2csc(N3CCSCC3)n2)cc1	35	4	97	2.5	-63	160*	129*	126	96
N/C(=N\OC(=O)COc1ccc(Cl)cc1Cl)c1ccncc1	175*	10	96	6.2*	-60	155*	206*	146*	124*
O=C(c1ccc(F)cc1)c1cc2ccccc2o1	59	6	97	3.6*	-62	157*	174*	129	103
CCn1c(O)c(C=Nc2ccccc2)sc1=S	191*	11	100	3.4*	-84	176*	206*	139*	111*
CCOc1ccc(/C=N/NC(=O)Nc2ccccc2)cc1	105	0	102	3.1	-69	161*	208*	140*	121*
CC(C)(O)C(=O)N=Nc1c(O)[nH]c2ccccc12	46	-6	108	1.5	-17	115	.	.	.
Cc1ccc(C(=O)/C=C\C(=O)c2ccc(C)cc2)cc1	-88	8	95	2.4	8	93	.	.	.
SMILES	APP 5'UTR act	STAT3 blocker	STAT3 activator	NF-kB neuron act	STAT1 inh	STAT1 act	STAT1 activ conf	NFkB act	STAT3 act STAT1c
CCOc1ccc(OCc2ccc(C(=O)N3CCOCC3)cc2)cc1	20	4	99	1.2	-11	101	.	.	.
N#CCC(=O)Nc1nc(-c2ccc3c(c2)OCCO3)cs1	51	-2	111	0.55	-71	165*	169*	125	113*
CCOc1ccc2nc(NC(=O)Nc3cccs3)sc2c1	216*	12	89	9.5*	-92	184*	253*	149*	121*
COc1ccc(C2=NN(C(=O)CCC(=O)O)C(c3cccs3)C2)cc1 (configuration not stated)	11	1	101	1.3	-5	103	.	.	.
COc1ccc(/C=N/NC(=O)CSCC(=O)Nc2ccccc2)cc1OC	-9	-6	105	1.1	-8	107	.	.	.
O=C(Cc1ccc([N+](=O)[O-])cc1)Nc1ccc(Cl)cc1	9	-3	104	1.2	0	98	.	.	.
CCN(CC)c1ccc(/C=N/NC(=O)Nc2ccccc2)cc1	80	-13	116	.	-71	162*	173*	134*	123*
O=c1[nH]c(Cc2ccccc2)nc2c1oc1ccccc12	0	-1	104	0.93	2	98	.	.	.
CCOC(=O)c1cnc(SCc2ccccc2)nc1N	146*	6	96	9*	-69	158*	212*	135*	109
Cc1cccc(-n2ncc3c(NC4CCCCC4)ncnc32)c1	180*	17	87	7.2*	-71	168*	239*	138*	102
CC(C)(C)C(=O)COc1ccccc1[N+](=O)[O-]	-3	6	103	0.75	6	94	.	.	.
O=C1c2cccc3cccc(c23)C(=O)N1CCCN1CCN(c2ccc(F)cc2)CC1	-10	29	76	1	-2	100	.	.	.
CCN(CC)CCCNC(=O)Cn1nc([N+](=O)[O-])c(Cl)c1C	-6	4	99	1.1	-2	100	.	.	.
N#CC1=C(SCC(=O)c2ccccc2)NC2=C(C(=O)CCC2)C1c1ccco1 (configuration not stated)	-68	-13	114	2.4	-63	156*	166*	128	106
Cc1nc(-c2ccc(NC(=O)c3ccccc3C)cc2)cs1	120	17	89	5.1*	-68	159*	178*	125	94
Cc1ccsc1/C=N/Nc1nc2ccccc2[nH]1	145*	-1	103	5.3*	-59	153*	193*	132	107

Bioassay records deposited in PubChem by several laboratories.
